The results in this text go back to ChEMBL document CHEMBL1140574, “Design, synthesis, and antimalarial activity of structural chimeras of thiosemicarbazone and ferroquine analogues” (Bioorg Med Chem Lett, 2007).

The structures appear in SMILES notation. Activity calls are given as the source filed them. The rule behind the calls is not given here. Some results are limits rather than exact numbers.

The IC90 is the concentration at which the effect reaches the 90% level. A high value points to weaker potency. For orientation: IC50 means the point on the concentration scale where inhibition reaches its midpoint.

Assay [1] relates to Plasmodium falciparum. Put plainly: Antimalarial activity against chloroquine-sensitive Plasmodium falciparum 3D7. The class given is functional, organism-based. In outline: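 Parasites kept in RPMI 1640 with 10% human serum, 25 mM Hepes, 25 mM NaHCO3, in A-positive human erythrocytes at 37 °C (10% O2, 5% CO2, 85% N2, 95% humidity). Twofold serial dilutions, final 0.01 to 200 µM, in 1% DMSO/RPMI; 42 h incubation. [3H]hypoxanthine uptake measured by scintillation after freeze-thaw lysis and filter harvest; IC50 by nonlinear regression of log-dose/response curves.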

The next assay has as its target T1, Falcipain 2 (Plasmodium falciparum, UniProt Q9N6S8).
T1 sequence (Q9N6S8 whole entry): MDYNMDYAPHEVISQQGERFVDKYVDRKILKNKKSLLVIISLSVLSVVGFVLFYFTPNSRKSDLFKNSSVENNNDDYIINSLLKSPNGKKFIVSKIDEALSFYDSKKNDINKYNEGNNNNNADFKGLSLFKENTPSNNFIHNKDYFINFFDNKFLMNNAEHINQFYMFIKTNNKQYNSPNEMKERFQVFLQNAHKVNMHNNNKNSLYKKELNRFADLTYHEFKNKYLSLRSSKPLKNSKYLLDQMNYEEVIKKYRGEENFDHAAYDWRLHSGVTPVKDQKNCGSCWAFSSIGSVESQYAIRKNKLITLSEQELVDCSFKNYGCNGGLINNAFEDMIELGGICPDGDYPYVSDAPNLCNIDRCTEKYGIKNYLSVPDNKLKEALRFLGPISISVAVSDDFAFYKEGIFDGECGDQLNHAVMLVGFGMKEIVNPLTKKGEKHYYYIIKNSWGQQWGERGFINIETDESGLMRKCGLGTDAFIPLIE
As to the kind of experiment: Inhibition of Plasmodium falciparum W2 recombinant falcipain-2 activity.

Assay [2] has as its system Plasmodium falciparum. Put plainly: Antimalarial activity against chloroquine-resistant Plasmodium falciparum W2. It is filed as functional, organism-based. In outline: (§1)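 Parasites cultured in A-positive human erythrocytes in RPMI 1640 with 10% human serum, 25 mM Hepes, 25 mM NaHCO3, 37 °C, 10% O2/5% CO2/85% N2. Compounds dissolved in DMSO 1% in RPMI, twofold serial dilutions, final […]; 42 h incubation; [3H]hypoxanthine uptake read by scintillation after freeze-thaw lysis; IC50 by nonlinear regression of log-dose/response curves.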

Assay [3] deals with Plasmodium falciparum. Put plainly: Antimalarial activity against chloroquine-resistant Plasmodium falciparum FCR3. It is filed as functional, organism-based. A digest of the protocol: as §1
The subject of assay [4] is Plasmodium falciparum. Put plainly: Antimalarial activity against chloroquine-resistant Plasmodium falciparum Bre1. The class given is functional, organism-based. In outline:
as §1

The subject of assay [5] is Plasmodium falciparum. Put plainly: Antimalarial activity against Plasmodium falciparum W2 as food vacuole abnormality. The class given is functional, organism-based.

`C/C(=N\NC(=S)NCCNc1ccnc2cc(Cl)ccc12)c1ccc(Br)cc1` registered a concentration for an effect of 90% (IC90) with Plasmodium falciparum [1] of 26300 nM. Moreover, the IC50 at Falcipain 2 was determined as 12900 nM.

For `CCN(CC)CCCC(C)Nc1ccnc2cc(Cl)ccc12` (stereo not drawn) [CHLOROQUINE], the IC90 amounted to 41.7 nM in the assay with Plasmodium falciparum [1], 992 nM in the assay on Plasmodium falciparum [2], 1180 nM with Plasmodium falciparum [3] and 722 nM with Plasmodium falciparum [4].

`C/C(=N\NC(=S)NCCNc1ccnc2cc(Cl)ccc12)c1ccc(Cl)c(Cl)c1` had an IC90 in the assay with Plasmodium falciparum [1] of 2400 nM. The IC50 on Falcipain 2 was found to be 4420 nM. Moreover, in the assay on Plasmodium falciparum [5], the outcome was Active.

For the compound `C/C(=N\NC(=S)NCCCNc1ccnc2cc(Cl)ccc12)c1ccc(Br)cc1`, in the assay with Plasmodium falciparum [1], the 90% effect concentration (IC90) came out at 25800 nM. The half-maximal inhibitory concentration (IC50) at Falcipain 2 is greater than 20000 nM.

Consider `C/C(=N\NC(=S)NCCCNc1ccnc2cc(Cl)ccc12)c1ccc(Cl)c(Cl)c1`, for which the concentration for an effect of 90% (IC90) in the assay with Plasmodium falciparum [1] came out at 1400 nM. Further, the half-maximal inhibitory concentration (IC50) on Falcipain 2 was greater than 20000 nM.
